# Test results published in ChEMBL document CHEMBL1128742, “Novel thiazole derivatives as inhibitors of superoxide production by human neutrophils: synthesis and structure-activity relationships” (J Med Chem, 1995).
# Key:
# [1] = organism: Homo sapiens; experiment: In vitro inhibitory activity against superoxide production from human neutrophils stimulated with f-MLP; assay type: functional
# Procedure, shortened: (§1)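 Neutrophils isolated from fresh venous blood of healthy adults by dextran sedimentation and Ficoll-paque gradient. Cells diluted in Hepes–Hanks, pH 7.4, then held at 1 × 10^6 cell/mL and preincubated 20 min at 37 °C with or without compound. Cytochalasin B (1 μg/mL final) added 10 min and ferricytochrome c (106 μM final) added 4 min before f-MLP stimulation. Reaction stopped with 1 mM N-ethylmaleimide, cells spun down, superoxide read as SOD-inhibitable absorbance at 550 nm.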
# [2] = organism: Homo sapiens; experiment: In vitro inhibitory activity against superoxide production from human neutrophils stimulated with f-MLP; NE indicates no effect; assay type: functional; procedure, shortened: as §1
# [3] = Solubility was measured by shaking with water and 1 equiv of NaOH; assay type: physicochemical; details: water with 1 equiv of NaOH
# Procedure, shortened: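 Solubility: compound shaken with water plus 1 equiv NaOH; dissolved amount quantified by HPLC.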
# [4] = organism: Homo sapiens; experiment: In vitro inhibitory activity against superoxide production from human neutrophils stimulated with f-MLP; act.= activation of superoxide production; assay type: functional; procedure, shortened: as §1
# [5] = Solubility was measured by shaking with water; assay type: physicochemical
# Procedure, shortened: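 Aqueous solubility: compound shaken with water; dissolved amount quantified by HPLC.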
# [6] = organism: Homo sapiens; experiment: In vitro inhibitory activity against superoxide production from human neutrophils stimulated with f-MLP; No effect; assay type: functional; procedure, shortened: as §1
# [7] = organism: Homo sapiens; experiment: In vitro inhibitory activity against superoxide production from human neutrophils stimulated with f-MLP; NE= No effect; assay type: functional; procedure, shortened: as §1
SMILES,IC50 [1],also measured
Nc1ccc(-c2csc(-c3cccnc3)n2)cc1,3000 nM,
CCCCOc1ccc(-c2nc(-c3ccc4c(c3)CCC(=O)N4)cs2)cc1OC,,IC50 [2]: Not Active
CCOc1ccc(-c2nc(-c3ccc(C(=O)O)s3)cs2)cc1OCC,80 nM,solubility [3]: 23 mg/mL
O=C1CCc2cc(-c3csc(-c4ccc(O)c(O)c4)n3)ccc2N1,1000 nM,
COc1ccc(-c2nc(-c3ccc4c(c3)CCC(=O)N4)c[nH]2)cc1OC,> 10000 nM,
Cc1ccc(-c2nc(-c3ccc4c(c3)CCC(=O)N4)cs2)cc1C,,IC50 [2]: Not Active
COc1cc(-c2nc(-c3ccc4c(c3)CCC(=O)N4)cs2)ccc1S(C)(=O)=O,,IC50 [2]: Not Active
CCOc1ccc(-c2nc(-c3ccccc3C(=O)O)cs2)cc1OCC,> 10000 nM,solubility [3]: 21 mg/mL
COc1ccc(C(O)c2nc(-c3ccc4c(c3)CCC(=O)N4)cs2)cc1OC (stereo not given),,IC50 [2]: Not Active
O=C1CCc2cc(-c3csc(-c4ccc(Cl)cc4)n3)ccc2N1,,IC50 [2]: Not Active
O=C1CCc2cc(-c3csc(-c4ccc5c(c4)OCCO5)n3)ccc2N1,,IC50 [2]: Not Active
O=C1CCc2cc(-c3csc(-c4ccc([N+](=O)[O-])cc4)n3)ccc2N1,,IC50 [2]: Not Active
COc1ccc(-c2nc(-c3ccc4c(c3)CCC(=O)N4)co2)cc1OC,> 10000 nM,
COc1cccc(-c2nc(-c3ccc4c(c3)CCC(=O)N4)cs2)c1OC,,IC50 [4]: Active
CCOc1ccc(-c2nc(-c3cc(OC(C)=O)cc(OC(C)=O)c3)cs2)cc1OCC,1 nM,solubility thermodynamic [5]: < 0.001 mg/mL
CCOc1ccc(-c2nc(-c3ccc(C(=O)O)o3)cs2)cc1OCC,20 nM,solubility [3]: 23 mg/mL
O=C1CCc2cc(-c3csc(-c4cccnc4)n3)ccc2N1,1000 nM,
CCOc1ccc(-c2nc(-c3cccc(C(=O)O)c3)cs2)cc1OCC,5 nM,solubility [3]: 23 mg/mL
CCOc1ccc(-c2nc(-c3ccc(C(=O)O)cc3)cs2)cc1OCC,200 nM,solubility [3]: 23 mg/mL
CCCOc1ccc(-c2nc(-c3ccc4c(c3)CCC(=O)N4)cs2)cc1OC,,IC50 [2]: Not Active
CCCCOc1ccc(-c2nc(-c3ccc4c(c3)CCC(=O)N4)cs2)cc1OCCCC,,IC50 [2]: Not Active
CCCOc1ccc(-c2nc(-c3ccc4c(c3)CCC(=O)N4)cs2)cc1OCCC,,IC50 [2]: Not Active
CCOc1ccc(-c2nc(-c3cccc(C(=O)O)n3)cs2)cc1OCC [TETOMILAST],70 nM,solubility [3]: 21 mg/mL
CC(=O)Oc1ccc(-c2nc(-c3ccc4c(c3)CCC(=O)N4)cs2)cc1OC(C)=O,,IC50 [6]: Not Active
COc1cc(OC)cc(-c2nc(-c3ccc4c(c3)CCC(=O)N4)cs2)c1,,IC50 [2]: Not Active
c1ccc(-c2csc(-c3cccnc3)n2)cc1,1000 nM,
O=C1CCc2cc(-c3csc(-c4ccc(C(=O)O)cc4)n3)ccc2N1,,IC50 [2]: Not Active
c1cncc(-c2csc(-c3cccnc3)n2)c1,1000 nM,
CCCCCCCCCCOc1ccc(-c2nc(-c3ccc4c(c3)CCC(=O)N4)cs2)cc1OCCCCCCCCCC,,IC50 [7]: Not Active

# Continued, in another order:
IC50 [1],SMILES,also measured
10000 nM,COc1ccc(Cc2nc(-c3ccc4c(c3)CCC(=O)N4)cs2)cc1OC,
1000 nM,COc1ccc(C(=O)c2nc(-c3ccc4c(c3)CCC(=O)N4)cs2)cc1OC,
3000 nM,COc1ccc(-c2nc(-c3ccc4c(c3)CCC(=O)N4)cs2)c(OC)c1,
2800 nM,COc1ccc(/C=C/c2nc(-c3ccc4c(c3)CCC(=O)N4)cs2)cc1OC,
300 nM,COc1ccc(-c2nc(-c3ccc4c(c3)CCC(=O)N4)cs2)cc1OC,
300 nM,CCCCOc1cc(-c2nc(-c3ccc4c(c3)CCC(=O)N4)cs2)ccc1OC,
400 nM,COc1cc(-c2nc(-c3ccc4c(c3)CCC(=O)N4)cs2)ccc1SC,
> 10000 nM,O=C1CCc2cc(-c3csc(-c4ccccc4)n3)ccc2N1,
90 nM,CCCOc1cc(-c2nc(-c3ccc4c(c3)CCC(=O)N4)cs2)ccc1OC,
9000 nM,COc1ccc(-c2nc(-c3ccc4c(c3)CCC(=O)N4)cs2)cc1,
90 nM,CCOc1cc(-c2nc(-c3ccc4c(c3)CCC(=O)N4)cs2)ccc1OC,
800 nM,COc1cc(-c2nc(-c3ccc4c(c3)CCC(=O)N4)cs2)ccc1[S+](C)[O-] (stereo not given),
600 nM,CCOc1ccc(-c2nc(-c3ccc4c(c3)CCC(=O)N4)cs2)cc1OC,
80 nM,CCOc1ccc(-c2nc(-c3ccc4c(c3)CCC(=O)N4)cs2)cc1OCC,
